Reference: ChEMBL document CHEMBL1122318, “Aporphines. 50. Kinetics of solvolysis of N-(2-chloroethyl)norapomorphine, an irreversible dopamine receptor antagonist” (J Med Chem, 1983)
Several values for one entry are separate records, joined by “and”; a condition that tells them apart may be missing. Identical values can stand only once.

What was measured:
Assay type in all cases: ADME
[1] = Half-life period at pH 5.80(in 0.1 M acetate).; conditions: 0.1 M acetate buffer, pH 5.8
How it was run: (§1)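 Buffers were 0.1 M sodium acetate titrated with 0.1 M acetic acid below pH 6.0, and NaH2PO4–Na2HPO4 (100 mM) at pH 6.0–8.0. Remaining NCA was quantified from peak heights against a 100–900 ng standard curve. First-order kobsd came from log[NCA] versus time over at least two half-lives.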

[2] = Apparent rate of cyclization (kobsd) value at pH 5.60(in 0.1 M acetate).; conditions: pH 5.6; how it was run: as §1
[3] = Half-life period at pH 5.60(in 0.1 M acetate).; conditions: 0.1 M acetate buffer, pH 5.6; how it was run: as §1
[4] = Half-life period at pH 7.00(in 0.1 M […]).
[5] = Half-life period at pH 6.25(in 0.1 M […]).; conditions: 0.1 M […] buffer
[6] = Apparent rate of cyclization (kobsd) value at pH 5.40(in 0.1 M acetate).; conditions: pH 5.4; how it was run: as §1
[7] = Half-life period at pH 7.50(in 0.1 M […]).; conditions: 0.1 M […] buffer, pH 7.5
[8] = Apparent rate of cyclization (kobsd) value at pH 5.80(in 0.1 M acetate).; conditions: pH 5.8; how it was run: as §1
[9] = Apparent rate of cyclization (kobsd) value at pH 6.75(in 0.1 M phosphate).; how it was run: as §1
[10] = Half-life period at pH 8.00(in 0.1 M […]).; conditions: 0.1 M […] buffer
[11] = Apparent rate of cyclization (kobsd) value at pH 6.00(in 0.1 M phosphate).; how it was run: as §1
[12] = Half-life period at pH 6.50(in 0.1 M […]).; conditions: 0.1 M […] buffer, pH 6.5
[13] = Half-life period at pH 6.75(in 0.1 M […]).; conditions: 0.1 M […] buffer
[14] = Half-life period at pH 6.00(in 0.1 M […]).; conditions: 0.1 M acetate buffer
[15] = Half-life period at pH 5.40(in 0.1 M acetate).; conditions: 0.1 M acetate buffer, pH 5.4; how it was run: as §1
[16] = Apparent rate of cyclization (kobsd) value at pH 7.00(in 0.1 M […]).
[17] = Apparent rate of cyclization (kobsd) value at pH 8.00(in 0.1 M […]).
[18] = Apparent rate of cyclization (kobsd) value at pH 6.50(in 0.1 M phosphate).; conditions: pH 6.5; how it was run: as §1
[19] = Apparent rate of cyclization (kobsd) value at pH 6.25(in 0.1 M phosphate).; how it was run: as §1

Compound `Oc1ccc2c(c1O)-c1cccc3c1[C@@H](C2)N(CCCl)CC3` has a half-life [1] of 107 min, a k obs [2] of 49 min⁻¹ and a half-life [3] of 141 min. The T1/2 [4] was 28 min, the half-life ([4]; 0.1 M acetate buffer) was 29 min and the half-life [5] was 45 min. For the same compound, the k obs [6] was 36 min⁻¹, the half-life [7] was 24 min and the k obs [8] was 65 min⁻¹. It also gave a k obs [9] of 212 min⁻¹, a half-life [10] of 22 min and a k obs [11] of 97 min⁻¹. The half-life [12] was 39 min, the half-life [13] was 33 min and the half-life [14] was 71 min. For the same compound, the half-life [15] was 192 min, the k obs [16] was 243 min⁻¹ and 252 min⁻¹ and the k obs [17] was 308 min⁻¹. It also gave a k obs [18] of 175 min⁻¹ and a k obs [19] of 152 min⁻¹.
